Among the data in ChEMBL document CHEMBL3351628, “2,4,5-Trisubstituted thiazole derivatives: a novel and potent class of non-nucleoside inhibitors of wild type and mutant HIV-1 reverse transcriptase” (Eur J Med Chem, 2014) are Retention_time, IC50 and Activity values, retold here.

What is called IC50 is the concentration that inhibits the measured activity by half.

Data set [1] in a line: Retention time of the compound by HPLC analysis. The class given is physicochemical.
Data set [2] relates to Human immunodeficiency virus 1. Put plainly: Antiviral activity against wild type HIV1 infected in HEK293T cells transfected with plasmid VSV-G/pNL4-3.luc.R-E- assessed as inhibition of viral replication after 48 hrs by luciferase reporter gene assay. The note with it: Human immunodeficiency virus 1, HEK-293T, 48 h; read-out: IC50. The class given is functional, organism-based, HEK-293T. In short, it runs like this: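 VSV-G-pseudotyped single-cycle virus: VSVG plasmid plus env-deficient pNL4-3.luc.R⁻E⁻ vector (wild type or RT-mutant) co-transfected into HEK 293T by calcium phosphate. Medium changed at 16 h, supernatant collected 48 h post-transfection, normalised by p24 ELISA to 0.2 ng p24/mL. HEK 293T targets seeded a day ahead; compound added 15 min before virus. Cells lysed 48 h post-infection, luciferase read. IC50 from dose–infectivity curves.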

In another data set the test system is HEK-293T. Put plainly: Cytotoxicity against HEK293T cells at 10 uM after 48 hrs. The data set is classed as cell-based. The following applies: human. In short, it runs like this:
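HEK 293T cells incubated 48 h with compound at final 10 μM under the antiviral culture conditions, without virus. Viability read with a cell proliferation assay kit.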

On to `COc1ccc(-c2nc(NCc3ccc(O)c(OC)c3)sc2Cc2ccccc2)cc1`, for which, in data set [1], the Retention_time was found to be 14.86 min. The IC50 in data set [2] came out at 330 nM. For the same compound, the Activity result in the data set on HEK-293T is on record as “Non-toxic”.
The matching figures for `COc1ccc(-c2nc(NCc3cccnc3)sc2Cc2ccccc2)cc1`: 10.25 min, 4670 nM and “Non-toxic”.
The matching figures for `COc1ccc(CNc2nc(-c3ccccc3)c(Cc3ccc(C#N)cc3)s2)cc1`: 17.21 min, 4790 nM and “Non-toxic”.
For `COc1ccc(-c2nc(NCc3ccccc3)sc2Cc2ccccc2)cc1`, in that order: 28.1 min, 650 nM and “Non-toxic”.
As for `COc1ccc(-c2nc(NCc3cccc(OC)c3)sc2Cc2ccccc2)cc1`, in data set [1], the Retention_time is on record as 27.45 min. Further, the IC50 in data set [2] amounted to 820 nM. In the data set with HEK-293T, the Activity result is “Non-toxic”.
For `COc1ccc(-c2nc(NCc3ccc(C#N)cc3)sc2Cc2ccccc2)cc1`, in that order: 20.01 min, 450 nM and “Non-toxic”.
For `CCN(CC)c1nc(-c2ccc(O)cc2)c(Cc2ccccc2)s1`, in that order: 19.11 min, 4400 nM and “Non-toxic”.
For `COc1ccc(-c2nc(NCc3ccco3)sc2Cc2ccccc2)cc1`, in that order: 19.65 min, 1000 nM and “Non-toxic”.
The compound `COc1ccc(CNc2nc(-c3ccc(Cl)cc3Cl)c(Cc3ccccc3)s2)cc1` had a Retention_time in data set [1] of 53.29 min. Also, the IC50 in data set [2] was found to be 140 nM. Moreover, the Activity entry in the data set with HEK-293T is listed as “Non-toxic”.
In data set [1], `COc1ccc(CNc2nc(-c3ccc(F)cc3)c(Cc3ccccc3)s2)cc1` yielded a Retention_time of 33.02 min. Besides, the IC50 in data set [2] is 1210 nM. In addition, the Activity entry in the data set with HEK-293T was “Non-toxic”.
For `COc1ccc(-c2nc(NCc3cccc([N+](=O)[O-])c3)sc2Cc2ccccc2)cc1`, in that order: 27.61 min, 1470 nM and “Non-toxic”.
The matching figures for `COc1ccc(CNc2nc(-c3ccc(OC)cc3)c(Cc3ccc(OC)cc3)s2)cc1`: 26.12 min, above 10000 nM and “Non-toxic”.
In data set [1], `COc1ccc(CNc2nc(-c3ccc(OC)cc3)c(Cc3ccc([N+](=O)[O-])cc3)s2)cc1` returned a Retention_time of 26.68 min. For the same compound, in data set [2], the IC50 was above 10000 nM. Also, the Activity entry in the data set with HEK-293T was “Non-toxic”.
`COc1ccc(-c2nc(NCc3ccccc3OC)sc2Cc2ccccc2)cc1` showed a Retention_time in data set [1] of 34.78 min. For the same compound, in data set [2], the IC50 was determined as 6970 nM. Further, the Activity entry in the data set with HEK-293T is “Non-toxic”.
Consider `COc1ccc(-c2nc(NCc3cc(OC)c(OC)c(OC)c3)sc2Cc2ccccc2)cc1`, for which the Retention_time in data set [1] is given as 17.16 min. In addition, the IC50 in data set [2] was above 10000 nM. Besides, the Activity result in the data set with HEK-293T is “Non-toxic”.
For `COc1ccc(CNc2nc(-c3ccccc3)c(Cc3ccccc3OC)s2)cc1`, in that order: 27.75 min, 130 nM and “Non-toxic”.
For `COc1ccc(-c2nc(NCc3cc([N+](=O)[O-])ccc3O)sc2Cc2ccccc2)cc1`, in that order: 45.27 min, 5200 nM and “Non-toxic”.
For `COc1ccc(CNc2nc(-c3cc(OC)ccc3OC)c(Cc3ccccc3)s2)cc1`, in that order: 18.55 min, 6200 nM and “Non-toxic”.
`COc1ccc(-c2nc(NCc3ccc(F)cc3)sc2Cc2ccccc2)cc1` returned a Retention_time in data set [1] of 29.67 min. In data set [2], the IC50 amounted to 660 nM. Moreover, the Activity entry in the data set with HEK-293T was “Non-toxic”.
For `COc1ccc(CN(C)c2nc(-c3ccc(OC)cc3)c(Cc3ccccc3)s2)cc1`, in that order: 47.61 min, 370 nM and “Non-toxic”.
For `COc1ccc(-c2nc(/N=C/c3ccc(F)cc3)sc2Cc2ccccc2)cc1`, in that order: 14.58 min, above 10000 nM and “Non-toxic”.
The matching figures for `COc1ccc(CNc2nc(-c3ccccc3)c(Cc3ccccc3)s2)cc1`: 28.38 min, 180 nM and “Non-toxic”.
For `COc1ccc(CCNc2nc(-c3ccc(OC)cc3)c(Cc3ccccc3)s2)cc1`, in data set [1], the Retention_time is listed as 36.91 min. Further, the IC50 in data set [2] is above 10000 nM. Moreover, in the data set on HEK-293T, the Activity entry is “Non-toxic”.
For `COc1ccc(CNc2nc(-c3ccc(OC)cc3)c(Cc3ccc(F)cc3)s2)cc1`, in that order: 29.46 min, above 10000 nM and “Non-toxic”.
For `COc1ccc(-c2nc(NCc3c(Cl)cccc3Cl)sc2Cc2ccccc2)cc1`, in that order: 7.67 min, 7210 nM and “Non-toxic”.
The matching figures for `COc1ccc(-c2nc(NCc3ccc([N+](=O)[O-])cc3)sc2Cc2ccccc2)cc1`: 28.54 min, 800 nM and “Non-toxic”.
In data set [1], `COc1ccc(CNc2nc(-c3ccco3)c(Cc3ccccc3)s2)cc1` gave a Retention_time of 19.97 min. In addition, the half-inhibitory concentration (IC50) in data set [2] is 700 nM. In addition, in the data set with HEK-293T, the Activity result is reported as “Non-toxic”.
The matching figures for `CCN(CC)c1nc(-c2ccc(OC)cc2)c(Cc2ccccc2)s1`: 29.77 min, 2300 nM and “Non-toxic”.
The matching figures for `COc1ccc(CNc2nc(-c3ccc(OC)cc3)c(C)s2)cc1`: 13.3 min, 9590 nM and “Non-toxic”.
For `COc1ccc(Nc2nc(-c3ccccc3)c(Cc3ccccc3OC)s2)cc1`, in that order: 3.18 min, above 10000 nM and “Non-toxic”.
With `COc1ccc(-c2nc(NCc3ccc4ccccc4c3)sc2Cc2ccccc2)cc1`, the Retention_time in data set [1] stood at 72.49 min. The IC50 in data set [2] worked out at 960 nM. Further, in the data set on HEK-293T, the Activity entry is “Non-toxic”.
As to `COc1ccc(CNc2nc(-c3ccc(OC)cc3)c(Cc3ccccc3)s2)cc1`, in data set [1], the Retention_time was determined as 29.14 min. The IC50 in data set [2] amounted to 310 nM. Moreover, in the data set with HEK-293T, the Activity result is listed as “Non-toxic”.
